These results are taken from PMC9633546 (Angewandte Chemie (International Ed. in English), 2022).

Each structure is given as a SMILES string. Converted amounts (≈) assume the structure as drawn.

As a reminder, the MIC is the lowest concentration that inhibits growth of the organism. A word on the fraction unbound: it is the share of the substance not bound to proteins or other matrix. High values mean much free substance, low ones little free substance. Usually half-life stands for how long it takes for the measured level to halve. A higher half-life goes with slow decline.

Data set [1] deals with M. abscessus ATCC 19977. As to the kind of experiment: MIC assay in 96-well plate format, WT M. abscessus. Format: cell-based, Mycobacterium abscessus subsp. abscessus. To be noted: Mycobacteroides abscessus, ATCC19977, read-out: WT Mab MIC.
In data set [2] the test system is Δarr M. abscessus. As to the kind of experiment: MIC assay in 96-well plate format, arr-deleted strain. To be noted: isogenic arr-deleted M. abscessus ATCC 19977; 90 % growth inhibition. It is filed as cell-based, Mycobacterium abscessus.
A short description of data set [3]: in vitro. To be noted: plasma.
Data set [4] is described as follows: Pharmacokinetics studies in CD-1 mice. It is filed as in vivo, mouse.
Data set [5] concerns Arr Mab. As to the kind of experiment: LC-MS/HPLC in vitro validation of ADP-ribosylation. Format: biochemical, M. abscessus. To be noted: 40 minute incubation, 5 µM enzyme. In outline:
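The enzyme was recombinant M. abscessus Arr, cloned, expressed and purified in-house. Enzymatic reactions were analysed by LC-MS, quantifying the remaining rifamycin and its ADP-ribosylated adducts.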

For `CC[C@H]1OC(=O)[C@H](C)[C@@H](O[C@H]2C[C@@](C)(OC)[C@@H](O)[C@H](C)O2)[C@H](C)[C@@H](O[C@@H]2O[C@H](C)C[C@H](N(C)C)[C@H]2O)[C@](C)(OC)C[C@@H](C)C(=O)[C@H](C)[C@@H](O)[C@]1(C)O` [clarithromycin], the MIC in data set [1] stood at 1.45 µM (≈ 1.08 µg/mL). The “Δarr Mab MIC” value in data set [2] was 1.8 µM.

As for `CO[C@H]1/C=C/O[C@@]2(C)Oc3c(C)c(O)c4c(c3C2=O)C2=NC3(CCN(CC(C)C)CC3)NC2=C(NC(=O)/C(C)=C\C=C\[C@H](C)[C@H](O)[C@@H](C)[C@@H](O)[C@@H](C)[C@H](OC(C)=O)[C@@H]1C)C4=O` [rifabutin], the MIC in data set [1] worked out at 1.15 µM (≈ 0.974 µg/mL). In addition, the fraction unbound in data set [3] amounted to 0.0376. Besides, the V d in data set [4] (CD-1 mice, single dose 10 mg/kg) stood at 3.51 L/kg. For the same compound, the fAUC/MIC in data set [4] (based on p.o. doses of 10 mg kg^−1) stood at 0.22. In addition, the half-life in data set [4] (female, CD-1, mouse, plasma, 10 mg/kg) was 4 h. Besides, the “Δarr Mab MIC” value in data set [2] is 0.031 µM. The “ADP-ribosylation upon incubation with Arr Mab and NAD+” value in data set [5] is reported as “completely converted”; in data set [5] (listed as Rifabutin) it was “fully converted”.

`CO[C@H]1/C=C/O[C@@]2(C)Oc3c(C)c(O)c4c(O)c(c(/C=N/N5CCN(C)CC5)c(O)c4c3C2=O)NC(=O)/C(C)=C\C=C\[C@H](C)[C@H](O)[C@@H](C)[C@@H](O)[C@@H](C)[C@H](OC(C)=O)[C@@H]1C` [rifampicin]: the MIC in data set [1] is 5.3 µM (≈ 4.36 µg/mL). The “Δarr Mab MIC” value in data set [2] was 0.26 µM. Besides, the “ADP-ribosylation upon incubation with Arr Mab and NAD+” value in data set [5] is “completely converted”.
